Blank lines part the entries; values can stand above or below the compound they belong to.
What was measured:
KB [1] = assay: Cytotoxicity against human KB cells assessed as growth inhibition at 10 '-6 M after 72 hrs by MTS assay; assay type: functional; conditions: read-out: GI
Method in brief: (§1)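 Cells seeded at 600 per well, dosed 24 h later from DMSO stocks over 0.5 nM–10 µM (DMSO 1% final in controls). KB was grown in D-MEM with 10% fetal calf serum; HL60 in complete RPMI. After 72 h, MTS was added for 3 h at 37 °C and A490 read. Inhibition % = (1 − OD treated/OD control) × 100, in triplicate; IC50 runs were in duplicate.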

Ovis aries [2] = organism: Ovis aries; assay: Inhibition of sheep brain tubulin polymerization at 2 x 10 '-5 M after 10 mins by turbidimetry
Method in brief: (§2)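 Microtubule protein was purified from sheep brain by two assembly/disassembly cycles (37 °C/0 °C) in 100 mM MES pH 6.6, 1 mM EGTA, 0.5 mM MgCl2. Compound in DMSO (1 µL) was added to 150 µL microtubule solution, incubated 10 min at 37 °C then 5 min at 0 °C, and turbidity read at 350 nm. Single tests were at ~2 × 10^-5 M; IC50 was also expressed relative to deoxypodophyllotoxin IC50.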

HL-60 [3] = assay: Cell cycle arrest in human HL60 cells assessed as accumulation at G0/G1 phase at 20 nM after 24 hrs by propidium iodide based flow cytometry analysis (reference value: 50.6 %); assay type: functional
HL-60 [4] = assay: Cell cycle arrest in human HL60 cells assessed as accumulation at G0/G1 phase at 20 nM after 48 hrs by propidium iodide based flow cytometry analysis (reference value: 51.2 %); assay type: functional
HL-60 [5] = assay: Cell cycle arrest in human HL60 cells assessed as accumulation at S phase at 20 nM after 24 hrs by propidium iodide based flow cytometry analysis (reference value: 22.3 %); assay type: functional
HL-60 [6] = assay: Cell cycle arrest in human HL60 cells assessed as accumulation at S phase at 20 nM after 48 hrs by propidium iodide based flow cytometry analysis (reference value: 20.9 %); assay type: functional
HL-60 [7] = assay: Cell cycle arrest in human HL60 cells assessed as accumulation at G2/M phase at 20 nM after 24 hrs by propidium iodide based flow cytometry analysis (reference value: 24.8 %); assay type: functional
HL-60 [8] = assay: Cell cycle arrest in human HL60 cells assessed as accumulation at Sub G1 phase at 20 nM after 48 hrs by propidium iodide based flow cytometry analysis (reference value: 4 %); assay type: functional
HL-60 [9] = assay: Cell cycle arrest in human HL60 cells assessed as accumulation at Sub G1 phase at 20 nM after 24 hrs by propidium iodide based flow cytometry analysis (reference value: 2.3 %); assay type: functional
HL-60 [10] = assay: Cell cycle arrest in human HL60 cells assessed as accumulation at G2/M phase at 20 nM after 48 hrs by propidium iodide based flow cytometry analysis (reference value: 23.9 %); assay type: functional
HL-60 [11] = assay: Induction of apoptosis in human HL60 cells assessed as late apoptotic cells at 100 nM after 24 hrs using annexin-V-PE/7-AAD staining by flow cytometry analysis (reference value: 0.8 %); assay type: functional
HL-60 [12] = assay: Induction of apoptosis in human HL60 cells assessed as early apoptotic cells at 100 nM after 48 hrs using annexin-V-PE/7-AAD staining by flow cytometry analysis (reference value: 14.7 %); assay type: functional
HL-60 [13] = assay: Induction of apoptosis in human HL60 cells assessed as early apoptotic cells at 100 nM after 24 hrs using annexin-V-PE/7-AAD staining by flow cytometry analysis (reference value: 7.5 %); assay type: functional
HL-60 [14] = assay: Induction of apoptosis in human HL60 cells assessed as viable cells at 100 nM after 48 hrs using annexin-V-PE/7-AAD staining by flow cytometry analysis (reference value: 83.9 %); assay type: functional; conditions: HL-60, 48 h, read-out: Activity
HL-60 [15] = assay: Induction of apoptosis in human HL60 cells assessed as viable cells at 100 nM after 24 hrs using annexin-V-PE/7-AAD staining by flow cytometry analysis (reference value: 90.8 %); assay type: functional; conditions: HL-60, 24 h, read-out: Activity
HL-60 [16] = assay: Induction of apoptosis in human HL60 cells assessed as late apoptotic cells at 100 nM after 48 hrs using annexin-V-PE/7-AAD staining by flow cytometry analysis (reference value: 0.6 %); assay type: functional
HL-60 [17] = assay: Cell cycle arrest in human HL60 cells assessed as accumulation at S phase at 100 nM after 24 hrs by propidium iodide based flow cytometry analysis (reference value: 22.3 %); assay type: functional
HL-60 [18] = assay: Cell cycle arrest in human HL60 cells assessed as accumulation at G2/M phase at 100 nM after 48 hrs by propidium iodide based flow cytometry analysis (reference value: 23.9 %); assay type: functional
HL-60 [19] = assay: Cell cycle arrest in human HL60 cells assessed as accumulation at G0/G1 phase at 100 nM after 24 hrs by propidium iodide based flow cytometry analysis (reference value: 50.6 %); assay type: functional
HL-60 [20] = assay: Cell cycle arrest in human HL60 cells assessed as accumulation at S phase at 100 nM after 48 hrs by propidium iodide based flow cytometry analysis (reference value: 20.9 %); assay type: functional
HL-60 [21] = assay: Cell cycle arrest in human HL60 cells assessed as accumulation at Sub G1 phase at 100 nM after 24 hrs by propidium iodide based flow cytometry analysis (reference value: 2.3 %); assay type: functional
HL-60 [22] = assay: Cell cycle arrest in human HL60 cells assessed as accumulation at Sub G1 phase at 100 nM after 48 hrs by propidium iodide based flow cytometry analysis (reference value: 4 %); assay type: functional
HL-60 [23] = assay: Cell cycle arrest in human HL60 cells assessed as accumulation at G0/G1 phase at 100 nM after 48 hrs by propidium iodide based flow cytometry analysis (reference value: 51.2 %); assay type: functional
HL-60 [24] = assay: Cell cycle arrest in human HL60 cells assessed as accumulation at G2/M phase at 100 nM after 24 hrs by propidium iodide based flow cytometry analysis (reference value: 24.8 %); assay type: functional
KB [25] = assay: Cytotoxicity against human KB cells after 72 hrs by MTS assay; assay type: functional, cell-based; method in brief: as §1
HL-60 [26] = assay: Cytotoxicity against human HL60 cells after 72 hrs by MTS assay; assay type: functional, cell-based; conditions: HL-60, 72 h; method in brief: as §1
[27] = Inhibition of sheep brain tubulin polymerization after 10 mins by turbidimetry analysis; set-up: species or system Ovis aries; method in brief: as §2
HL-60 [28] = assay: Cytotoxicity against human HL60 cells assessed as growth inhibition after 72 hrs by MTS assay; conditions: HL-60, 72 h
Ovis aries [29] = organism: Ovis aries; assay: Ratio of compound IC50 to DPPT IC50 for sheep brain tubulin; method in brief: as §2

SMILES: COc1ccc(-c2coc3c(OC)c(OC)c(OC)c(O)c3c2=O)cc1[N+](=O)[O-]
inhibition of growth at 1 µM (KB [1]): 18%

inhibition (Ovis aries [2]): 12%
SMILES: COc1cc(OC)c(/C=C2\Oc3c(cc(OC)c(OC)c3OC)C2=O)cc1N
inhibition of growth at 1 µM (KB [1]): 0%

SMILES: COc1ccc(-c2oc3c(OC)c(OC)c(OC)cc3c(=O)c2OC)cc1N
inhibition of growth at 1 µM (KB [1]): 84%

SMILES: COc1ccc(/C=C2\Oc3c(OC)c(O)c(OC)c(OC)c3C2=O)cc1N
inhibition of growth at 1 µM (KB [1]): 0%

SMILES: COc1ccc(-c2cc(=O)c3c(OC)c(OC)c(OC)c(OC)c3o2)cc1N
inhibition of growth at 1 µM (KB [1]): 6%

inhibition (Ovis aries [2]): 12%
SMILES: COc1ccc(/C=C2\Oc3c(cc(OC)c(OC)c3OC)C2=O)cc1[N+](=O)[O-]
inhibition of growth at 1 µM (KB [1]): 0%

SMILES: COc1cc([C@@H]2c3cc4c(cc3C[C@H]3COC(=O)[C@@H]32)OCO4)cc(OC)c1OC [DESOXYPODOPHYLLOTOXIN]
Activity (HL-60 [3]): 25.2% | Activity (HL-60 [4]): 23.5% | Activity (HL-60 [5]): 9.5% | Activity (HL-60 [6]): 37.7% | Activity (HL-60 [7]): 57.6% | Activity (HL-60 [8]): 34.1% | Activity (HL-60 [9]): 7.7% | Activity (HL-60 [10]): 29.8%

SMILES: COc1cccc2c1C(=O)c1c(O)c3c(c(O)c1C2=O)C[C@@](O)(C(=O)CO)C[C@@H]3O[C@H]1C[C@H](N)[C@H](O)[C@H](C)O1 [DOXORUBICIN]
Activity (HL-60 [11]): 0.9% | Activity (HL-60 [12]): 68% | Activity (HL-60 [13]): 17.8% | viability at 0.1 µM (HL-60 [14]): 29.8% | viability at 0.1 µM (HL-60 [15]): 81% | Activity (HL-60 [16]): 1.9%

SMILES: COc1ccc(-c2coc3c(OC)c(OC)c(OC)c(O)c3c2=O)cc1N
inhibition of growth at 1 µM (KB [1]): 0%

SMILES: COc1ccc(-c2cc(=O)c3c(O)c(OC)c(OC)c(OC)c3o2)cc1N
inhibition of growth at 1 µM (KB [1]): 96%

SMILES: COc1ccc(/C=C2\Oc3c(OC)c(OC)c(OC)c(O)c3C2=O)cc1N
inhibition of growth at 1 µM (KB [1]): 0%

inhibition (Ovis aries [2]): 33%
SMILES: COc1ccc(/C=C2\Oc3c(cc(OC)c(OC)c3OC)C2=O)cc1N
Activity (HL-60 [11]): 1.5% | Activity (HL-60 [17]): 18.7% | Activity (HL-60 [12]): 16.4% | Activity (HL-60 [18]): 20.8% | Activity (HL-60 [13]): 12.1% | Activity (HL-60 [19]): 39% | viability at 0.1 µM (HL-60 [14]): 81.7% | Activity (HL-60 [20]): 22.5% | inhibition of growth at 1 µM (KB [1]): 98% | viability at 0.1 µM (HL-60 [15]): 85.4% | Activity (HL-60 [21]): 13.9% | Activity (HL-60 [22]): 14% | Activity (HL-60 [23]): 42.6% | Activity (HL-60 [24]): 28.4% | Activity (HL-60 [16]): 1.1% | IC50 (KB [25]): 0.4 µM | IC50 (HL-60 [26]): 0.18 µM

SMILES: COc1ccc(/C=C2\Oc3c(OC)c(OC)c(OC)c(OC)c3C2=O)cc1N
inhibition of growth at 1 µM (KB [1]): 0%

SMILES: COc1ccc(/C=C2\Oc3c(OC)c(OC)c(OC)c(O)c3C2=O)cc1[N+](=O)[O-]
inhibition of growth at 1 µM (KB [1]): 0%

SMILES: COc1ccc(-c2oc3c(OC)c(OC)c(OC)c(OC)c3c(=O)c2OC)cc1N
inhibition of growth at 1 µM (KB [1]): 17%

SMILES: COc1ccc(C2COc3c(OC)c(OC)c(OC)c(O)c3C2=O)cc1N (configuration not stated)
inhibition of growth at 1 µM (KB [1]): 4%

SMILES: COc1cc(OC)c(/C=C2\Oc3c(OC)c(OC)c(OC)c(O)c3C2=O)cc1N
inhibition of growth at 1 µM (KB [1]): 0%

IC50 [27]: 8.6 µM | Ratio IC50 (Ovis aries [29]): 4
SMILES: COc1ccc(/C=C2\Oc3c(cc(OC)c(OC)c3OC)C2=O)c(O)c1O
Activity (HL-60 [11]): 1.9% | Activity (HL-60 [17]): 23.7% | Activity (HL-60 [12]): 21.1% | Activity (HL-60 [18]): 17.2% | Activity (HL-60 [13]): 12.9% | Activity (HL-60 [19]): 9.8% | viability at 0.1 µM (HL-60 [14]): 77.1% | Activity (HL-60 [20]): 28.2% | viability at 0.1 µM (HL-60 [15]): 84.1% | Activity (HL-60 [21]): 14% | Activity (HL-60 [22]): 23.2% | Activity (HL-60 [23]): 31.4% | Activity (HL-60 [24]): 52.5% | Activity (HL-60 [16]): 0.8% | IC50 (HL-60 [28]): 100 µM

IC50 [27]: 9 µM | Ratio IC50 (Ovis aries [29]): 4
SMILES: COc1ccc(-c2oc3c(OC)c(OC)c(OC)c(O)c3c(=O)c2OC)cc1N
Activity (HL-60 [11]): 2.1% | Activity (HL-60 [17]): 17.5% | Activity (HL-60 [12]): 41% | Activity (HL-60 [18]): 21.3% | Activity (HL-60 [13]): 22.8% | Activity (HL-60 [19]): 40.3% | viability at 0.1 µM (HL-60 [14]): 56.3% | Activity (HL-60 [20]): 26.5% | inhibition of growth at 1 µM (KB [1]): 99% | viability at 0.1 µM (HL-60 [15]): 74.2% | Activity (HL-60 [21]): 8.9% | Activity (HL-60 [22]): 19.1% | Activity (HL-60 [23]): 33.1% | Activity (HL-60 [24]): 33.3% | Activity (HL-60 [16]): 1.9% | IC50 (HL-60 [26]): 0.055 µM

inhibition (Ovis aries [2]): 21%
SMILES: COc1ccc(/C=C2\Oc3c(cc(OC)c(OC)c3OC)C2=O)cc1O
Activity (HL-60 [11]): 1.1% | Activity (HL-60 [17]): 20.6% | Activity (HL-60 [12]): 24.9% | Activity (HL-60 [18]): 18.2% | Activity (HL-60 [13]): 16.8% | Activity (HL-60 [19]): 40.3% | viability at 0.1 µM (HL-60 [14]): 73.3% | Activity (HL-60 [20]): 25.6% | inhibition of growth at 1 µM (KB [1]): 100% | viability at 0.1 µM (HL-60 [15]): 81.1% | Activity (HL-60 [21]): 14.4% | Activity (HL-60 [22]): 21.1% | Activity (HL-60 [23]): 35.1% | Activity (HL-60 [24]): 24.7% | Activity (HL-60 [16]): 1.1% | IC50 (KB [25]): 0.11 µM | IC50 (HL-60 [26]): 0.12 µM

SMILES: COc1ccc(/C=C/C(=O)c2c(O)c(OC)c(OC)c(OC)c2OC)cc1N
inhibition of growth at 1 µM (KB [1]): 11%

From ChEMBL document CHEMBL1938313, “Influence of the skeleton on the cytotoxicity of flavonoids” (Bioorg Med Chem, 2012)
